Source: ChEMBL document CHEMBL3244425 (J Med Chem, 1979)

What was measured:
[1] = Fraction unbound in 22% albino mouse serum at 10 uM by equilibrium dialysis method in presence of diisopropyl fluorophosphate; type: ADME, cell-free
[2] = biological target: serum albumin (Homo sapiens, UniProt P02768); test: Binding affinity to human serum albumin at 10 uM after 12 to 20 hrs by scintillation spectrometry; type: ADME
Procedure, shortened: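 HSA as supplied (lipid under 10 mg/g), 1% (10 mg/mL) in 0.05 M buffer. Equilibrium dialysis against buffer for 12-20 h at room temperature, with 10 μM radiolabeled substrate. Free percentage is taken from the ratio of radioactivities on the two sides, then corrected for partial hydrolysis using TLC of ether extracts.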

[3] = Ratio of oxazepam level in brain to blood in albino mouse at 10 mg equivalent of oxazepam/kg after 1 min; type: ADME, tissue-based
[4] = Ratio of oxazepam level in brain to blood in albino mouse at 10 mg equivalent of oxazepam/kg after 3 mins; type: ADME, tissue-based; details: 0.05 h
[5] = Ratio of oxazepam level in brain to blood in albino mouse at 10 mg equivalent of oxazepam/kg after 5 mins; type: ADME, tissue-based
[6] = Ratio of oxazepam level in brain to blood in albino mouse at 10 mg equivalent of oxazepam/kg after 10 mins; type: ADME, tissue-based
[7] = Ratio of oxazepam level in brain to blood in albino mouse at 10 mg equivalent of oxazepam/kg after 30 mins; type: ADME, tissue-based; details: 0.5 h
[8] = test system: Mus musculus; test: Drug excretion in albino mouse assessed as unexcreted drug at 10 mg equivalent of oxazepam/kg after 100 to 150 hrs; type: ADME, organism-based; details: in vivo
[9] = Ratio of oxazepam level in brain to blood in albino mouse at 10 mg equivalent of oxazepam/kg after 6 mins; type: ADME, tissue-based; details: 0.1 h
[10] = Ratio of oxazepam level in brain to blood in albino mouse at 10 mg equivalent of oxazepam/kg after 12 mins; type: ADME, tissue-based; details: 0.2 h
[11] = Ratio of oxazepam level in brain to blood in albino mouse at 10 mg equivalent of oxazepam/kg after 20 mins; type: ADME, tissue-based
[12] = Ratio of oxazepam level in brain to blood in albino mouse at 10 mg equivalent of oxazepam/kg after 40 mins; type: ADME, tissue-based
[13] = test system: Mus musculus; test: Drug excretion in albino mouse assessed as unexcreted drug at 10 mg equivalent of oxazepam/kg after 150 hrs; type: ADME, organism-based; details: in vivo
[14] = Ratio of oxazepam level in brain to blood in albino mouse at 15 mg equivalent of oxazepam/kg after 1 min; type: ADME, tissue-based
[15] = Ratio of oxazepam level in brain to blood in albino mouse at 15 mg equivalent of oxazepam/kg after 3 mins; type: ADME, tissue-based; details: 0.05 h
[16] = Ratio of oxazepam level in brain to blood in albino mouse at 15 mg equivalent of oxazepam/kg after 6 mins; type: ADME, tissue-based; details: 0.1 h
[17] = Ratio of oxazepam level in brain to blood in albino mouse at 15 mg equivalent of oxazepam/kg after 12 mins; type: ADME, tissue-based; details: 0.2 h
[18] = Ratio of oxazepam level in brain to blood in albino mouse at 15 mg equivalent of oxazepam/kg after 20 mins; type: ADME, tissue-based
[19] = Ratio of oxazepam level in brain to blood in albino mouse at 15 mg equivalent of oxazepam/kg after 40 mins; type: ADME, tissue-based
[20] = Ratio of oxazepam level in brain to blood in albino mouse at 10 mg equivalent of oxazepam/kg after 2 mins; type: ADME, tissue-based
[21] = Ratio of oxazepam level in brain to blood in albino mouse at 5 mg equivalent of oxazepam/kg after 2 mins; type: ADME, tissue-based
[22] = Ratio of oxazepam level in brain to blood in albino mouse at 5 mg equivalent of oxazepam/kg after 5 mins; type: ADME, tissue-based
[23] = Ratio of oxazepam level in brain to blood in albino mouse at 5 mg equivalent of oxazepam/kg after 10 mins; type: ADME, tissue-based
[24] = Ratio of oxazepam level in brain to blood in albino mouse at 5 mg equivalent of oxazepam/kg after 20 mins; type: ADME, tissue-based
[25] = Ratio of oxazepam level in brain to blood in albino mouse at 5 mg equivalent of oxazepam/kg after 40 mins; type: ADME, tissue-based
[26] = Ratio of oxazepam level in brain to blood in albino mouse at 5 mg equivalent of oxazepam/kg after 1 min; type: ADME, tissue-based
[27] = Ratio of oxazepam level in brain to blood in albino mouse at 5 mg equivalent of oxazepam/kg after 3 mins; type: ADME, tissue-based; details: 0.05 h
[28] = test system: Mus musculus; test: Drug excretion in albino mouse assessed as unexcreted drug at 5 mg equivalent of oxazepam/kg after 150 hrs; type: ADME, organism-based; details: in vivo
[29] = test system: Mus musculus; test: Drug excretion in albino mouse assessed as unexcreted drug at 5 mg equivalent of oxazepam/kg after 96 hrs; type: ADME, organism-based; details: in vivo
[30] = test system: Mus musculus; test: Drug excretion in albino mouse assessed as unexcreted drug at 10 mg equivalent of oxazepam/kg after 96 hrs; type: ADME, organism-based; details: in vivo

Chain of serum albumin (P02768 whole entry): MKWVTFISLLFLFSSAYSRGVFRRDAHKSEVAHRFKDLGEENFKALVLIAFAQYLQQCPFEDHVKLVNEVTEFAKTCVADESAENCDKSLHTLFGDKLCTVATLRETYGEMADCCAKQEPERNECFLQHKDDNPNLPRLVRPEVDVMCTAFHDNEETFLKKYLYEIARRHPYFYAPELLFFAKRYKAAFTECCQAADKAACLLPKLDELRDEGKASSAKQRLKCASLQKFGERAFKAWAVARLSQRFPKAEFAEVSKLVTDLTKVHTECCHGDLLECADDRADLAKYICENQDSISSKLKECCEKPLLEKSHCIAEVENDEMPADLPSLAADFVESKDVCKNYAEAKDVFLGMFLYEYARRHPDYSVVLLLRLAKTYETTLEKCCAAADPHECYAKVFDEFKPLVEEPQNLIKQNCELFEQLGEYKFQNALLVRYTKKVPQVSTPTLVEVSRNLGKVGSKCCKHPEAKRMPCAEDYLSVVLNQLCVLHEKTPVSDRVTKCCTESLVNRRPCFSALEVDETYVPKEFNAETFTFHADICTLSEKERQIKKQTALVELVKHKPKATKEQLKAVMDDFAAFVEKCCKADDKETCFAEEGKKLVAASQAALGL

Work on `CCC(CC)C(=O)OC1N=C(c2ccccc2)c2cc(Cl)ccc2NC1=O` (stereo not given) yielded a fraction unbound at 10 µM [1] of 0.038 and a fraction unbound at 10 µM [2] of 0.06.
`CC(=O)OC1N=C(c2ccccc2)c2cc(Cl)ccc2NC1=O` (stereo not given) gave a fraction unbound at 10 µM [1] of 0.285 and a fraction unbound at 10 µM [2] of 0.246.
`CCCC(=O)OC1N=C(c2ccccc2)c2cc(Cl)ccc2NC1=O` (stereo not given) gave a fraction unbound at 10 µM [1] of 0.149 and a fraction unbound at 10 µM [2] of 0.089.
`CC(C)C(=O)OC1N=C(c2ccccc2)c2cc(Cl)ccc2NC1=O` (stereo not given) showed a fraction unbound at 10 µM [1] of 0.147 and a fraction unbound at 10 µM [2] of 0.078.
For `COC(=O)CCC(=O)OC1N=C(c2ccccc2)c2cc(Cl)ccc2NC1=O` (stereo not given), the fraction unbound at 10 µM [1] was 0.299 and the fraction unbound at 10 µM [2] was 0.172.
`O=C(CCCc1ccccc1)OC1N=C(c2ccccc2)c2cc(Cl)ccc2NC1=O` (stereo not given) gave a fraction unbound at 10 µM [1] of 0.102 and a fraction unbound at 10 µM [2] of 0.034.
For `O=C(CCc1ccccc1)OC1N=C(c2ccccc2)c2cc(Cl)ccc2NC1=O` (stereo not given), the fraction unbound at 10 µM [2] was 0.052.
Work on `CC(Cc1ccccc1)C(=O)OC1N=C(c2ccccc2)c2cc(Cl)ccc2NC1=O` (stereo not given) yielded a fraction unbound at 10 µM [1] of 0.111 and a fraction unbound at 10 µM [2] of 0.051.
For `CC(=O)OC1N=C(c2ccccc2)c2cc(Cl)ccc2N[14C]1=O` (stereo not given), the Ratio [3] was 4, the Ratio [4] was 3.4 and the Ratio [5] was 2. The Ratio [6] was 2.4, the Ratio [7] was 4 and the Drug recovery [8] was 0%.
In the case of `CCC(=O)OC1N=C(c2ccccc2)c2cc(Cl)ccc2N[14C]1=O` (stereo not given), the Ratio [3] is reported as 3.8, the Ratio [4] is reported as 2 and the Ratio [9] is reported as 3. For the same compound, the Ratio [10] was 2.4, the Ratio [11] was 2.8 and the Ratio [12] was 2.8. For the same compound, the Drug recovery [13] was 19%.
With `CCCC(=O)OC1N=C(c2ccccc2)c2cc(Cl)ccc2N[14C]1=O` (stereo not given) the Ratio [14] was 0.2, the Ratio [15] was 0.3 and the Ratio [16] was 0.4. For the same compound, the Ratio [17] was 0.8, the Ratio [18] was 1.4 and the Ratio [19] was 2.
`CCC(CC)C(=O)OC1N=C(c2ccccc2)c2cc(Cl)ccc2N[14C]1=O` (stereo not given) showed a Ratio [20] of 0.7, a Ratio [5] of 0.6 and a Ratio [6] of 1. For the same compound, the Ratio [11] was 1.1, the Ratio [7] was 1.4 and the Ratio [12] was 1.7.
`CC(C)C(=O)OC1N=C(c2ccccc2)c2cc(Cl)ccc2N[14C]1=O` (stereo not given) showed a Ratio [21] of 0.7, a Ratio [22] of 1.2 and a Ratio [23] of 1.8. For the same compound, the Ratio [24] was 1.9 and the Ratio [25] was 2.3.
For `O=C(CCCc1ccccc1)OC1N=C(c2ccccc2)c2cc(Cl)ccc2N[14C]1=O` (stereo not given), the Ratio [26] was 0.5, the Ratio [27] was 0.5 and the Ratio [22] was 0.3. The Ratio [23] was 0.4, the Ratio [24] was 1 and the Ratio [25] was 0.9. It also gave a Drug recovery [28] of 38%.
For `O=C(CCc1ccccc1)OC1N=C(c2ccccc2)c2cc(Cl)ccc2N[14C]1=O` (stereo not given), the Ratio [26] was 0.6, the Ratio [27] was 0.4 and the Ratio [22] was 0.5. The Ratio [23] was 0.5, the Ratio [24] was 1.4 and the Ratio [25] was 2.2. For the same compound, the Drug recovery [29] was 26%.
In the case of `CC(C)CC(=O)OC1N=C(c2ccccc2)c2cc(Cl)ccc2NC1=O` (stereo not given), the fraction unbound at 10 µM [1] is reported as 0.067 and the fraction unbound at 10 µM [2] is reported as 0.093.
Work on `CC(C)(C)C(=O)OC1N=C(c2ccccc2)c2cc(Cl)ccc2N[14C]1=O` (stereo not given) yielded a Ratio [4] of 1.7, a Ratio [5] of 2 and a Ratio [6] of 2.2. It also gave a Ratio [11] of 2, a Ratio [7] of 2.5 and a Drug recovery [30] of 7%.
For `CC(C)(Cc1ccccc1)C(=O)OC1N=C(c2ccccc2)c2cc(Cl)ccc2NC1=O` (stereo not given), the fraction unbound at 10 µM [1] was 0.113 and the fraction unbound at 10 µM [2] was 0.022.
With `CC(Cc1ccccc1)C(=O)OC1N=C(c2ccccc2)c2cc(Cl)ccc2N[14C]1=O` (single isomer, unassigned; (+)) the Drug recovery [28] was 34%.
With `CC(Cc1ccccc1)C(=O)OC1N=C(c2ccccc2)c2cc(Cl)ccc2N[14C]1=O` (single isomer, unassigned; (-)) the Ratio [27] was 0.3, the Ratio [22] was 1.1 and the Ratio [23] was 1.6. The Ratio [24] was 2 and the Ratio [25] was 2.1.
